Results reported in ChEMBL document CHEMBL2407018, “Luteolin suppresses the differentiation of THP-1 cells through the Inhibition of NOX2 mRNA expression and the membrane translocation of p47phox” (J Nat Prod, 2013).
Activity calls are given as the source filed them. The rule behind the calls is not given here.

Key:
[1] = target: T1, NADPH oxidase 2 (Homo sapiens) (UniProt P04839); assay: Inhibition of NOX2 in human THP1 cells assessed as suppression of TPA-induced cell adhesion at 20 uM incubated for 1 hr prior to TPA challenge measured after 24 hrs by microscopic analysis; format: cell-based; settings: THP-1
T1 sequence (whole entry): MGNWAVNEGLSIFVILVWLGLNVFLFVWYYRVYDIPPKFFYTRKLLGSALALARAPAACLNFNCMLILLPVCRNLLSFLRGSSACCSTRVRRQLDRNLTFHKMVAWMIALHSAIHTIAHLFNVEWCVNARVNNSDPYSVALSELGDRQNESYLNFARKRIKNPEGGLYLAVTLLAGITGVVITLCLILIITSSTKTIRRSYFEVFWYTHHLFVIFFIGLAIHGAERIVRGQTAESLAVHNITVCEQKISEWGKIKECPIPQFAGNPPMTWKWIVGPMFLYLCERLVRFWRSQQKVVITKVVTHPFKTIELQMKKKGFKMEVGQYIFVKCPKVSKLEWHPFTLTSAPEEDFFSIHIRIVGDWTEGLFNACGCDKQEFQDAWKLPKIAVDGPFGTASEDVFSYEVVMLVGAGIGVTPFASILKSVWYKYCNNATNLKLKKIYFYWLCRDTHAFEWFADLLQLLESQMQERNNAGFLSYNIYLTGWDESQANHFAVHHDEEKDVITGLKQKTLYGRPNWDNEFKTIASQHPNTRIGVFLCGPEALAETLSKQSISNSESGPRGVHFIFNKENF
Outline: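 THP-1 cells at 2 × 10^6 per 3.5 cm dish in RPMI1640 with 10% FCS. Exposed to compound for 1 h, then to 100 nM TPA for 24 h. Dishes washed three times with PBS and the remaining adherent cells inspected by microscope.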

[2] = target: T1, NADPH oxidase 2 (Homo sapiens); assay: Inhibition of NOX2 in human THP1 cells assessed as downregulation of TPA-induced CD36 mRNA expression at 20 uM incubated for 1 hr prior to TPA challenge measured after 24 hrs by RT-PCR analysis; format: cell-based; settings: THP-1
Outline: (§1)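 THP-1 cells grown in RPMI1640 with 10% heat-inactivated FCS and penicillin/streptomycin at 37 °C, 5% CO2. Seeded at 2 × 10^6 cells per 3.5 cm dish. Compound added 1 h before 100 nM TPA for 24 h. Cells scraped, washed in cold PBS, lysed in TRIzol for total RNA. Transcripts measured by RT-PCR and normalized to 18s rRNA.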

[3] = target: T1, NADPH oxidase 2 (Homo sapiens); assay: Inhibition of NOX2 in human THP1 cells assessed as downregulation of TPA-induced CD14 mRNA expression at 20 uM incubated for 1 hr prior to TPA challenge measured after 24 hrs by RT-PCR analysis; format: cell-based; settings: THP-1; outline: as §1
[4] = target: T1, NADPH oxidase 2 (Homo sapiens); assay: Inhibition of NOX2 in human THP1 cells assessed as downregulation of TPA-induced CD11b mRNA expression at 20 uM incubated for 1 hr prior to TPA challenge measured after 24 hrs by RT-PCR analysis; format: cell-based; settings: THP-1; outline: as §1
[5] = target: T1, NADPH oxidase 2 (Homo sapiens); assay: Inhibition of NOX2 in human THP1 cells assessed as downregulation of TPA-induced CD11b mRNA expression at 0.2 to 2 uM incubated for 1 hr prior to TPA challenge measured after 24 hrs by RT-PCR analysis; format: cell-based; settings: THP-1
Outline: (§2)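 THP-1 cells, 2 × 10^6 per 3.5 cm dish, pretreated 1 h with 0.2, 2 or 20 μM, then 100 nM TPA for 24 h. Cells scraped and washed in cold PBS, TRIzol RNA extracted. CD11b, CD14 and CD36 transcripts measured by RT-PCR and normalized to 18s rRNA.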

THP-1 [6] = assay: Downregulation of TPA-induced NOX2 mRNA expression in human THP1 cells at 20 uM incubated for 1 hr prior to TPA challenge measured after 24 hrs by RT-PCR analysis; format: functional, cell-based
Outline: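 THP-1 cells in RPMI1640 with 10% FCS, 2 × 10^6 cells per 3.5 cm dish, pretreated 1 h, then 100 nM TPA for 24 h. Total RNA extracted in TRIzol, NOX2 measured by RT-PCR and normalized to 18s rRNA.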

[7] = target: T1, NADPH oxidase 2 (Homo sapiens); assay: Inhibition of NOX2 in human THP1 cells assessed as suppression of TPA-induced intracellular ROS accumulation at 20 uM incubated for 1 hr prior to TPA challenge measured after 24 hrs by flow cytometric analysis; format: cell-based; settings: THP-1
Outline: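 THP-1 cells pretreated 1 h, then 100 nM TPA for 24 h. Cells scraped, stained 20 min with 10 μM carboxy-H2DCFDA in PBS with […] in a 5% CO2 incubator, and washed three times in ice-cold PBS. DCF fluorescence read by flow cytometry.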

[8] = target: T1, NADPH oxidase 2 (Homo sapiens); assay: Inhibition of NOX2 in human THP1 cells assessed as downregulation of TPA-induced CD14 mRNA expression at 0.2 to 2 uM incubated for 1 hr prior to TPA challenge measured after 24 hrs by RT-PCR analysis; format: cell-based; settings: THP-1; outline: as §2
[9] = target: T1, NADPH oxidase 2 (Homo sapiens); assay: Inhibition of NOX2 in human THP1 cells assessed as downregulation of TPA-induced CD36 mRNA expression at 0.2 to 2 uM incubated for 1 hr prior to TPA challenge measured after 24 hrs by RT-PCR analysis; format: cell-based; settings: THP-1; outline: as §2
[10] = target: T1, NADPH oxidase 2 (Homo sapiens); assay: Inhibition of NOX2 in human THP1 cells assessed as suppression of TPA-induced membrane translocation of p47phox at 20 uM incubated for 1 hr prior to TPA challenge measured after 12 hrs by Western blot analysis; format: cell-based; settings: THP-1
Outline: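 Cells pretreated 1 h, then 100 nM TPA for 12 h. Lysed in digitonin buffer B (pH 7.5); after 12000g for 15 min the pellet was solubilized in buffer B with 1% Triton X-100 to give the membrane fraction. 20 μg protein run on 12% SDS-PAGE, blotted for p47phox.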

THP-1 [11] = assay: Inhibition of TPA-induced MEK/ERK phosphorylation in human THP1 cells at 20 uM incubated for 1 hr prior to TPA challenge measured after 15 mins by Western blot analysis; format: cell-based
Outline: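 THP-1 cells pretreated 1 h, then 100 nM TPA for 15 min. Lysed in buffer A (Tris pH 7.4 with phosphatase inhibitors, 1% Triton X-100). 20 μg protein run on 12% SDS-PAGE and PVDF, probed for phospho- and total MEK and ERK (1:1000) with biotin secondary and ABC detection.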

Row | SMILES | inhibition [1] | inhibition [2] | inhibition [3] | inhibition [4] | inhibition [5] | Activity (THP-1 [6]) | inhibition [7] | inhibition [8] | inhibition [9] | inhibition [10] | inhibition (THP-1 [11])
1 | O=c1cc(-c2ccc(O)cc2)oc2cc(O)cc(O)c12 | Active | Active | Active | Active |  |  |  |  |  |  | 
2 | O=c1cc(-c2ccccc2)oc2cc(O)cc(O)c12 | Active | Active | Active | Active |  |  |  |  |  |  | 
3 | O=c1cc(-c2ccc(O)c(O)c2)oc2cc(O)cc(O)c12 | Active | Active | Active | Active | inactive | Active | Active | inactive | inactive | Active | inactive
4 | O=c1cc(-c2cc(O)c(O)c(O)c2)oc2cc(O)cc(O)c12 | inactive | inactive | inactive | inactive |  | inactive |  |  |  | inactive | 
